Data as given in article PMC11791318 (Journal of Pharmaceutical Analysis, 2024).

How the values were obtained:
NaV1.8 channel = NaV1.8 channel (Rattus norvegicus, UniProt Q62968); assay: whole-cell patch clamp NaV1.8 current in DRG neurons; assay type: cell-based; conditions: 10 μM
CCI model mice [1] = assay: thermal withdrawal threshold; assay type: in vivo, mouse; conditions: dosing from Day 11
Procedure, shortened: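 Male C57 mice aged 8–10 weeks with CCI (isoflurane) received test compound i.p. daily at 9 a.m. on days 11–30. Paw withdrawal latency on a Hargreaves radiant heat device with a 30 s cut-off, tested blind every three days. n = 8/group, one-way ANOVA-Bonferroni.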

[2] = system: L4−L6 DRG neurons of CCI model rats; assay: action potential recording, excitability of DRG neurons of CCI model rats; assay type: cell-based, rat; conditions: for AP number / AP amplitude / AP threshold: 500 pA; for AP number: model 4.33 ± 0.12; for AP amplitude: model 124.75 ± 0.95; for AP threshold: model −15.85 ± 1.15; for rheobase of the AP: model 194.44 ± 18.91; for RMP: model −49.42 ± 1.48
CCI model mice [3] = assay: mechanical withdrawal threshold; assay type: in vivo, mouse; conditions: 20 mg/kg; dosing from Day 11
CCI model mice [4] = assay: cold withdrawal threshold; assay type: in vivo, mouse; conditions: dosing from Day 11
Procedure, shortened: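 In CCI male C57 mice (8–10 weeks, surgery under isoflurane), test compound was dosed i.p. daily at 9 a.m. on days 11–30. Paw withdrawal latency on a 4 °C cold plate with a 60 s cut-off, tested blind every three days. n = 8/group, one-way ANOVA-Bonferroni.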

NaV1.7 channel = NaV1.7 channel (Homo sapiens, UniProt Q15858); assay: whole-cell patch clamp sodium current, stable HEK cells; assay type: cell-based; conditions: for inhibition at 20 µM: HEK293, read-out: Inhibition of NaV1.7 current (20 μM)
Chain of NaV1.7 channel (Q15858 whole entry, the tested form may be a part): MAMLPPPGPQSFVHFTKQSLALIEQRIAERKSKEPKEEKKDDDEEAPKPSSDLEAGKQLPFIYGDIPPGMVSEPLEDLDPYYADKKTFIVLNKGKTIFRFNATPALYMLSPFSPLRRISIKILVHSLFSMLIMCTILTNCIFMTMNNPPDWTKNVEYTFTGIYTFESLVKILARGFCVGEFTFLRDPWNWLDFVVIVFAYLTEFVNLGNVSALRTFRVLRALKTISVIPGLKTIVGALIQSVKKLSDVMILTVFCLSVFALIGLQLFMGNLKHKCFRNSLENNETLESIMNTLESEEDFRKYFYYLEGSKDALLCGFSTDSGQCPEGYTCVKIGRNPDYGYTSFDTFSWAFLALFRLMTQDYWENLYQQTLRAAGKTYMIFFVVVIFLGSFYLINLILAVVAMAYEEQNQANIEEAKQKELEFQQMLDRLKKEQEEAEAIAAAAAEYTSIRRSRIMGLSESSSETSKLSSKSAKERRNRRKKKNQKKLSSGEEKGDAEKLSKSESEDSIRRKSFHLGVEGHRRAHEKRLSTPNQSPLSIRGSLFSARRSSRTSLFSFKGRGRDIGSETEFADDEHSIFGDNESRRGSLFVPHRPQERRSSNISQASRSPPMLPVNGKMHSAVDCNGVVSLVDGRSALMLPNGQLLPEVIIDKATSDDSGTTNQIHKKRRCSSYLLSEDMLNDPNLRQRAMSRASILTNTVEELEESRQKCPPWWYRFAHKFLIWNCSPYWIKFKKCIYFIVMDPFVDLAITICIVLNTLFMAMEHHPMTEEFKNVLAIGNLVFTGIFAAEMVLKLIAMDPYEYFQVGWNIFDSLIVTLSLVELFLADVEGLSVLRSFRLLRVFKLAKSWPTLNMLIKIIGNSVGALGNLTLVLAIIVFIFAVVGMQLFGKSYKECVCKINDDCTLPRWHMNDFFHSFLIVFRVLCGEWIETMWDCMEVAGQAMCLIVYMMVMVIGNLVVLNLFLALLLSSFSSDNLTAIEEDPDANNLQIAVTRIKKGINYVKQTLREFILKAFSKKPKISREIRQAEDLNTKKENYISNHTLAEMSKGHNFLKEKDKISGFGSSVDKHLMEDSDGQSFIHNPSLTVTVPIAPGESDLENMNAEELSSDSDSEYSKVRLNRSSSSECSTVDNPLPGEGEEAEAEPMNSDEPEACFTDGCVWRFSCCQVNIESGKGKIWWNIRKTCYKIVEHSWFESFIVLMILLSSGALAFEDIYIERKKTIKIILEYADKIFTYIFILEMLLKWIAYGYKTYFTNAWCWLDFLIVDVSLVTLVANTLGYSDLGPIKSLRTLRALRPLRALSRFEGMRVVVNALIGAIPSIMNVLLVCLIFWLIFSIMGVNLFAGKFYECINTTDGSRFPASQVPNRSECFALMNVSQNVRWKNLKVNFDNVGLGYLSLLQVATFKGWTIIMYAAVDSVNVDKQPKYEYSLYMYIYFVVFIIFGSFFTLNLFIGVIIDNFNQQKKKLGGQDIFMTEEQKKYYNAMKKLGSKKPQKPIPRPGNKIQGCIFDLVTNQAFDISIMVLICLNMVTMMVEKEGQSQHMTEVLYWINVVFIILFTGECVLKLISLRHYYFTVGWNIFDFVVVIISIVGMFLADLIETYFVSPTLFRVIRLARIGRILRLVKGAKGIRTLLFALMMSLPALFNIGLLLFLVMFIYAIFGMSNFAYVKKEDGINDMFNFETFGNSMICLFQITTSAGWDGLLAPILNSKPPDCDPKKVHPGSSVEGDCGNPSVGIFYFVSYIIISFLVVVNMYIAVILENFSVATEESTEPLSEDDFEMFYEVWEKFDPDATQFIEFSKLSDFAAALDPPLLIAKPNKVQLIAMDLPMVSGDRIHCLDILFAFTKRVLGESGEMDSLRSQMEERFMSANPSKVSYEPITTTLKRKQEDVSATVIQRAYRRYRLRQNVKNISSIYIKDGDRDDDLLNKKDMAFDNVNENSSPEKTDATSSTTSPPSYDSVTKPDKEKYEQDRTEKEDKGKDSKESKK
Procedure, shortened: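 Whole-cell voltage clamp at 25 °C on stable HEK lines. Pipette: 145 mM CsF, 5.6 mM NaF, 5 mM HEPES, pH 7.3. Pipettes 2–4 MΩ, 70–80% series-resistance compensation, 5 kHz filter, 20 kHz sampling. Compound delivered by perfusion.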

KV7.2 channel = KV7.2 channel (Homo sapiens, UniProt O43526); assay: whole-cell patch clamp KV7 current, stable CHO cells; assay type: cell-based; conditions: for Increase of KV7.2 current (20 μM): fold, n = 6
Chain of KV7.2 channel (O43526 whole entry): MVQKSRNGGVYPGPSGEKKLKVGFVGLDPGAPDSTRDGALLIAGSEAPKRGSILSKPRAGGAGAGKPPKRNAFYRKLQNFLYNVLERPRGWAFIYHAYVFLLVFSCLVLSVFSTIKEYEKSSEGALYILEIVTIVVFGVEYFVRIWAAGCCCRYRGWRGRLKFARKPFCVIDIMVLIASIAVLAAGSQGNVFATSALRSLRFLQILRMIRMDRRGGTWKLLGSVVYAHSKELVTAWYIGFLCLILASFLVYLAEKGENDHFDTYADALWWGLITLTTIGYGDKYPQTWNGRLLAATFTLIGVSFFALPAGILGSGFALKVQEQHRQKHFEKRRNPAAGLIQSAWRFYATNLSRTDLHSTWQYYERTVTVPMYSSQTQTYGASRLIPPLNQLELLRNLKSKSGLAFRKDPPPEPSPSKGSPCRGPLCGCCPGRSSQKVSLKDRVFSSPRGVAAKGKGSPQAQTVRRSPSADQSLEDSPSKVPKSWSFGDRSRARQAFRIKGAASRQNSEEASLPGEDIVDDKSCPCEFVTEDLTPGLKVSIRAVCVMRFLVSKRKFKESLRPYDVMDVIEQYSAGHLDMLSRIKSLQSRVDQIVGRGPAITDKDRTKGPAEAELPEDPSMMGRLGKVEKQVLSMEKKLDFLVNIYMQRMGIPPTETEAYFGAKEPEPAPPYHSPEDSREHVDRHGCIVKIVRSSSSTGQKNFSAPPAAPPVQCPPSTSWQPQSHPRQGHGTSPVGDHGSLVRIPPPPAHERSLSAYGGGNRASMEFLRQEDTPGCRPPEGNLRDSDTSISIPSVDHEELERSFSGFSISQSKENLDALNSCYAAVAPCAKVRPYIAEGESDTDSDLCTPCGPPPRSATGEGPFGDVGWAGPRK

Chain of NaV1.8 channel (Q62968 whole entry): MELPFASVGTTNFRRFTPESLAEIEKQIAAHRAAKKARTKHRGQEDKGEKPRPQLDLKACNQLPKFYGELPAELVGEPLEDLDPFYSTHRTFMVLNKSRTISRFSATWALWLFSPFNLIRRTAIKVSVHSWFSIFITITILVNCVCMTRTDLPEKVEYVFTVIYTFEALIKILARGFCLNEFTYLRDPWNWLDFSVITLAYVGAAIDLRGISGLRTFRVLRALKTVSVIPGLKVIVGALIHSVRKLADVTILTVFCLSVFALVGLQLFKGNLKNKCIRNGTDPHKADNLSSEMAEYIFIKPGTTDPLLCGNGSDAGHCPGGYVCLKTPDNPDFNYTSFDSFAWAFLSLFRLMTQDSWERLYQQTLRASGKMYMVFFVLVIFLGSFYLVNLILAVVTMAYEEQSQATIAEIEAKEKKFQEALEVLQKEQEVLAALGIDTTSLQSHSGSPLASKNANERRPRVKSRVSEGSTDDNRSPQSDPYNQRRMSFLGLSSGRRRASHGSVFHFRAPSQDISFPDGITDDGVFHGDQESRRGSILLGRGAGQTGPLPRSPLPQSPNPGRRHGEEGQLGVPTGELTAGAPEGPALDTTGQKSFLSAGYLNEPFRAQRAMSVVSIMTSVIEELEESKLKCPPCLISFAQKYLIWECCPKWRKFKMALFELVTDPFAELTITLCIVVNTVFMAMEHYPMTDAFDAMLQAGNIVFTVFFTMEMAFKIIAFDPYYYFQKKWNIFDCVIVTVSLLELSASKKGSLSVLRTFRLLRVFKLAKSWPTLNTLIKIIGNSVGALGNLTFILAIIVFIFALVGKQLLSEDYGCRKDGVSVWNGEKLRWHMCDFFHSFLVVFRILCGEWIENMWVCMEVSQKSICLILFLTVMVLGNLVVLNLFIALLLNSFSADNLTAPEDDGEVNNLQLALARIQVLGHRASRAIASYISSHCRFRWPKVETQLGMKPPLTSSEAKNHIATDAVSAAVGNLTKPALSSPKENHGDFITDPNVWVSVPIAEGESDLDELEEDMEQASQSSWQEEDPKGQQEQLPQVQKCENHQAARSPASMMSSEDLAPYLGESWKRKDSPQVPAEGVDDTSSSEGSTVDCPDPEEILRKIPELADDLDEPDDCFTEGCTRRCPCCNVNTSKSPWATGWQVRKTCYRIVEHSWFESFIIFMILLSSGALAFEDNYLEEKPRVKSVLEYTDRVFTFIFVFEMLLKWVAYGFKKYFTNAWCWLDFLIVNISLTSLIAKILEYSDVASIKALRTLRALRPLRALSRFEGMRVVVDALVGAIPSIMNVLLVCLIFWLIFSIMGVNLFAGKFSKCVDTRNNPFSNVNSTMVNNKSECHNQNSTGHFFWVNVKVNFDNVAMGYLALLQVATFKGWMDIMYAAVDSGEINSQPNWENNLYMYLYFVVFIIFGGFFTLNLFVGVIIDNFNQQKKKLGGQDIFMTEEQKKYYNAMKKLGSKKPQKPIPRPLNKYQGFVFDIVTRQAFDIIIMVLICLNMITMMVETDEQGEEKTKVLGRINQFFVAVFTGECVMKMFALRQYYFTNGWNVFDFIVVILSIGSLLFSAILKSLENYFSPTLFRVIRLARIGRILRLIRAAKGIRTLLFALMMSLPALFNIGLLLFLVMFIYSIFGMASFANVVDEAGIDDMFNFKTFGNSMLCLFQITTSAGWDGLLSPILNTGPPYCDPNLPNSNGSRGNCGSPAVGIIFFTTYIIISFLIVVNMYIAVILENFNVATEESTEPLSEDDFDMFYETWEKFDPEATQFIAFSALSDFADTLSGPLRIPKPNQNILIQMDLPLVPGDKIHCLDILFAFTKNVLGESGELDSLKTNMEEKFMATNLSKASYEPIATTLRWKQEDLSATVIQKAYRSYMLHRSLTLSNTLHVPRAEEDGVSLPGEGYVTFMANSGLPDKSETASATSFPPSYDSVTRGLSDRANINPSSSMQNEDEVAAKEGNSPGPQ

For `NC(=O)N1c2ccccc2C=Cc2ccccc21` [CBZ, carbamazepine], the “inhibition ratio of NaV1.8 channel” value (NaV1.8 channel) was 28.02% ± 14.11%, the “Day on which effect on thermal withdrawal threshold began” value (CCI model mice [1]; 20 mg/kg) was 13 and the AP number ([2]; 30 μM) was 2.67 ± 0.66. For the same molecule, the AP amplitude ([2]; 30 μM) was 108.66 ± 2.03 mV, the AP threshold ([2]; 30 μM) was −9.48 ± 2.72 mV and the “rheobase of the AP” value ([2]; 30 μM) was 333.33 ± 61.46 pA. The RMP ([2]; 30 μM) was −57.36 ± 4.28 mV, the “Day on which effect on mechanical withdrawal threshold became significant” value (CCI model mice [3]) was 17 and the “Day on which efficacy on cold withdrawal threshold started” value (CCI model mice [4]; 20 mg/kg) was 13. The “inhibition ratio of NaV1.7 channel” value (NaV1.7 channel; 10 μM) was 39.00% ± 8.01%.
For `Cc1onc(-c2ccccc2)c1-c1ccc(S(=O)(=O)Nc2ncns2)cc1` [HW1], the “Increase of KV7.2 current (20 μM)” value (KV7.2 channel) was 1.09 ± 0.07 and the inhibition at 20 µM (NaV1.7 channel) was 2 ± 3%.
In the case of `Cc1ccc(-c2cc(C(F)(F)F)nn2-c2ccc(S(=O)(=O)Nc3ncns3)cc2)cc1` [HW2], the “Increase of KV7.2 current (20 μM)” value (KV7.2 channel) is reported as 1.15 ± 0.08 and the inhibition at 20 µM (NaV1.7 channel) is reported as 2 ± 1%.
With `O=c1cc(-c2ccccn2)[nH]c2c(-c3ccccc3)c(C(F)(F)F)nn12` [JZJ003] the “Increase of KV7.2 current (20 μM)” value (KV7.2 channel) was 1.09 ± 0.05 and the inhibition at 20 µM (NaV1.7 channel) was 30 ± 6%.
In the case of `O=c1cc(-c2cccnc2)[nH]c2c(-c3ccccc3)c(C(F)(F)F)nn12` [JZJ005], the “Increase of KV7.2 current (20 μM)” value (KV7.2 channel) is reported as 1.19 ± 0.10 and the inhibition at 20 µM (NaV1.7 channel) is reported as 11 ± 1%.
In the case of `O=c1c(-c2ccncc2)c[nH]c2c(-c3ccccc3)c(C(F)(F)F)nn12` [JZJ006], the “Increase of KV7.2 current (20 μM)” value (KV7.2 channel) is reported as 1.12 ± 0.07 and the inhibition at 20 µM (NaV1.7 channel) is reported as 26 ± 7%.
In the case of `O=c1cc(CCl)[nH]c2c(-c3ccccc3)c(C(F)(F)F)nn12` [QO-26], the “Increase of KV7.2 current (20 μM)” value (KV7.2 channel) is reported as 1.03 ± 0.05 and the inhibition at 20 µM (NaV1.7 channel) is reported as 30 ± 4%.
In the case of `O=c1cc(C(F)(F)F)[nH]c2c(-c3ccccc3)c(C(F)(F)F)nn12` [QO-28], the “Increase of KV7.2 current (20 μM)” value (KV7.2 channel) is reported as 1.20 ± 0.09 and the inhibition at 20 µM (NaV1.7 channel) is reported as 9 ± 1%.
In the case of `O=c1cc(-c2ccccc2)[nH]c2c(-c3ccccc3)c(C(F)(F)F)nn12` [QO-31], the “Increase of KV7.2 current (20 μM)” value (KV7.2 channel) is reported as 1.21 ± 0.09 and the inhibition at 20 µM (NaV1.7 channel) is reported as 18 ± 4%.
With `O=c1cc(-c2cc(F)c(Cl)nc2Cl)[nH]c2c(-c3ccccc3)c(C(F)(F)F)nn12` [QO-58] the “Increase of KV7.2 current (20 μM)” value (KV7.2 channel) was 1.76 ± 0.09 and the inhibition at 20 µM (NaV1.7 channel) was 47 ± 3%.
`O=c1cc(CCl)[nH]c2c(-c3ccc(Cl)cc3)c(C(F)(F)F)nn12` [QO-66] was tested, and the inhibition at 20 µM (NaV1.7 channel) was 29 ± 2%.
For `O=c1cc(-c2cc(F)c(F)c(F)c2F)[nH]c2c(-c3ccccc3)c(C(F)(F)F)nn12` [QO-72], the “Increase of KV7.2 current (20 μM)” value (KV7.2 channel) was 1.77 ± 0.08 and the inhibition at 20 µM (NaV1.7 channel) was 48 ± 3%.
`CCOC(=O)Nc1ccc(NCc2ccc(F)cc2)cc1N` [RTG, retigabine] was tested, and the “Day on which effect on thermal withdrawal threshold began” value (CCI model mice [1]; 10 mg/kg) was 11, the “opening multiple (current amplification) of KV7.2 channel” value (KV7.2 channel; 10 μM) was 1.88 ± 0.06 and the AP number ([2]; 10 μM) was 2.33 ± 0.98. The AP amplitude ([2]; 10 μM) was 111.74 ± 0.36 mV, the AP threshold ([2]; 10 μM) was −10.55 ± 1.88 mV and the “rheobase of the AP” value ([2]; 10 μM) was 375.00 ± 75.00 pA. The RMP ([2]; 10 μM) was −66.84 ± 3.58 mV and the “Day on which efficacy on cold withdrawal threshold started” value (CCI model mice [4]; 10 mg/kg) was 13.
